This is an account of results in ChEMBL document CHEMBL2434924, “Nonpeptidic angiotensin II AT₁ receptor antagonists derived from 6-substituted aminocarbonyl and acylamino benzimidazoles” (Eur J Med Chem, 2013).

As a reminder, the IC50 is the concentration at which inhibition is half-maximal. The pA2 is the negative logarithm of the molar antagonist concentration that doubles the agonist concentration needed for the same response.

Assay [1] concerns the target T1, Type-1 angiotensin II receptor (Homo sapiens, UniProt P30556).
T1 sequence (P30556 whole entry): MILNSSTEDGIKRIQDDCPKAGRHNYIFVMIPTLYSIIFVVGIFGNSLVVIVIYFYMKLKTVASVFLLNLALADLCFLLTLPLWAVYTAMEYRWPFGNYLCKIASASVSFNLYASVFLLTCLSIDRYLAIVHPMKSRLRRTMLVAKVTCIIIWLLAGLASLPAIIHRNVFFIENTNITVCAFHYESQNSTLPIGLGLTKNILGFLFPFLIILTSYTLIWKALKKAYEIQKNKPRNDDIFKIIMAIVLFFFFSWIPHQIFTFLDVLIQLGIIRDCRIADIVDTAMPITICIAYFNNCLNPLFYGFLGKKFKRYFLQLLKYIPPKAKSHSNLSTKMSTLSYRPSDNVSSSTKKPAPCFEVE
Put plainly: Displacement of [125I]-Sar1Ile8-angiotensin 2 from angiotensin 2 AT1 receptor (unknown origin) after 180 mins by gamma counting analysis. Background: In a radioligand displacement assay an active substance lowers the binding of a labelled ligand.

Assay [2] deals with T2, Type-2 angiotensin II receptor (Homo sapiens, UniProt P50052).
T2 sequence (P50052 whole entry): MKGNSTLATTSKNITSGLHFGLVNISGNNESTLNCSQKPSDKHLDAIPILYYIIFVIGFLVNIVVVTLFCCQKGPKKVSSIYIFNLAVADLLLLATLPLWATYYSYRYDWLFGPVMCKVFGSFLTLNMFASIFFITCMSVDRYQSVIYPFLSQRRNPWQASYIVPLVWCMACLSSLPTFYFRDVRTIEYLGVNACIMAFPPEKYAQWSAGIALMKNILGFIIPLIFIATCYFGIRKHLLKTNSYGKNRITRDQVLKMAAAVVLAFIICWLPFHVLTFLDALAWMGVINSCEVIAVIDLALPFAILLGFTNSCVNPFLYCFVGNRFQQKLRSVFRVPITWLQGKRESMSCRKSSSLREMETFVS
In words: Displacement of [125I]-Sar1Ile8-angiotensin 2 from angiotensin 2 AT2 receptor (unknown origin) after 180 mins by gamma counting analysis.

The nature of assay [3]: Antagonist activity at angiotensin 2 receptor in Japanese white rabbit thoracic aorta assessed as inhibition of angiotensin 2-induced contraction after 60 mins by Schild plot analysis. The class given is tissue-based, Oryctolagus cuniculus. An outline of the steps: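 Helical aortic strips (3-4 mm wide, 15-20 mm long) in 10-mL baths of bicarbonate salt solution (CaCl2·2H2O 2.5, NaHCO3 25, glucose 11.1), 37 °C, 95% O2/5% CO2, isometric tension. 1 h equilibration with 15-min washes; 67 mM KCl sets maximal contraction; 30 min washout; antagonist or vehicle for 60 min, then cumulative Ang II curves, one per strip. Response as % of KCl maximum; pA2 from Schild plot.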

The next assay concerns Rattus norvegicus. In words: Antihypertensive activity in SHR rat assessed as decrease in blood pressure at 10 mg/kg, po by tail plethysmography. In kind it is functional. An outline of the steps:
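Male SHR, 19-21 weeks old, n = 6 per group, with a vehicle group (water, 10 mL/kg). Single oral dose of 10 mg/kg. Blood pressure and heart rate measured by tail plethysmography in unanesthetized rats after a warming period.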

Assay [4] concerns the target T3, Type-1 angiotensin II receptor (Homo sapiens) (UniProt P30556).
T3 sequence (whole entry): T1 sequence (P30556 whole entry)
Put plainly: Ratio of losartan IC50 to compound IC50 for angiotensin 2 AT1 receptor (unknown origin).

Take `CCCc1nc2c(C)cc(C(=O)NCCCN3CCOCC3)cc2n1Cc1ccc(-c2ccccc2C(=O)O)cc1`: the concentration for half-maximal inhibition (IC50) in assay [1] is 10 nM; in assay [2], 718 nM.

`CCCc1nc2c(C)cc(NC(=O)c3ccccc3)cc2n1Cc1ccc(-c2ccccc2C(=O)O)cc1`: the results for the IC50 in assay [1] and in assay [2] were 3.9 nM and 6 nM, respectively.

Turning to `CCCc1nc2c(C)cc(C(=O)Nc3ccc(C)cc3)cc2n1Cc1ccc(-c2ccccc2C(=O)O)cc1`, the IC50 turned out to be 39 nM in assay [1] and 61 nM in assay [2].

In the case of `CCCc1nc2c(C)cc(NC(=O)OC)cc2n1Cc1ccc(-c2ccccc2C(=O)O)cc1`, the pA2 in assay [3] was 8.15. The figures for the IC50 in assay [1] and in assay [2] were 0.7 nM and 4370 nM, respectively.

With `CCCc1nc2c(C)cc(C(=O)NCCN3CCOCC3)cc2n1Cc1ccc(-c2ccccc2C(=O)O)cc1`, the pA2 in assay [3] came out at 8.2. In addition, the IC50 in assay [1] was 11 nM; in assay [2], > 10000 nM.

Consider `CCCc1nc2c(C)cc(NC(=O)Cc3ccccc3)cc2n1Cc1ccc(-c2ccccc2C(=O)O)cc1`, for which the pA2 in assay [3] is 8.21. Further, the IC50 in assay [1] came to 1.2 nM; in assay [2], 77 nM.

As to `CCCc1nc2c(C)cc(C(=O)NCCCc3ccccc3)cc2n1Cc1ccc(-c2ccccc2C(=O)O)cc1`, the IC50 in assay [1] is 115 nM.

Take `CCCc1nc2c(C)cc(C(=O)N3CCCCC3)cc2n1Cc1ccc(-c2ccccc2C(=O)O)cc1`: the values for the IC50 in assay [1] and in assay [2] were 20 nM and 42 nM, respectively.

On to `CCCCNC(=O)c1cc(C)c2nc(CCC)n(Cc3ccc(-c4ccccc4C(=O)O)cc3)c2c1`, for which the IC50 in assay [1] was determined as 13 nM; in assay [2] it was 164 nM.

For `CCCCc1nc(Cl)c(CO)n1Cc1ccc(-c2ccccc2-c2nnn[nH]2)cc1` [LOSARTAN], in assay [3], the pA2 was 7.92.

The molecule `CCCc1nc2c(C)cc(NC(C)=O)cc2n1Cc1ccc(-c2ccccc2C(=O)O)cc1` showed an IC50 in assay [1] of 1430 nM.

In the case of `CCCNC(=O)c1cc(C)c2nc(CCC)n(Cc3ccc(-c4ccccc4C(=O)O)cc3)c2c1`, in assay [1], the IC50 came to 1340 nM.

`CCCc1nc2c(C)cc(C(=O)NCCc3ccccc3)cc2n1Cc1ccc(-c2ccccc2C(=O)O)cc1`: the Activity in the assay on Rattus norvegicus is >30 mmHg. The pA2 in assay [3] was found to be 8.51. For the same molecule, the IC50 in assay [1] was 3 nM; in assay [2], > 10000 nM. The Ratio IC50 in assay [4] was found to be 10.

In turn, `CCCc1nc2c(C)cc(C(=O)N3CCOCC3)cc2n1Cc1ccc(-c2ccccc2C(=O)O)cc1` yielded an IC50 in assay [1] of 1010 nM.

Consider `CCCc1nc2c(C)cc(NC(=O)CCc3ccccc3)cc2n1Cc1ccc(-c2ccccc2C(=O)O)cc1`, for which the Activity in the assay with Rattus norvegicus is listed as >30 mmHg. The pA2 in assay [3] worked out at 8.43. The IC50 amounted to 0.1 nM in assay [1] and 149 nM in assay [2]. For the same molecule, the Ratio IC50 in assay [4] turned out to be 10.

For `CCCc1nc2c(C)cc(NC(=O)CC)cc2n1Cc1ccc(-c2ccccc2C(=O)O)cc1`, the values for the IC50 in assay [1] and in assay [2] were 0.4 nM and 78 nM, respectively.

As for `CCCc1nc2c(C)cc(NC(=O)c3ccc(C)cc3)cc2n1Cc1ccc(-c2ccccc2C(=O)O)cc1`, in assay [3], the pA2 turned out to be 8.25. Also, the figures for the IC50 in assay [1] and in assay [2] were 4.9 nM and > 10000 nM, respectively.

In the case of `CCCC(=O)Nc1cc(C)c2nc(CCC)n(Cc3ccc(-c4ccccc4C(=O)O)cc3)c2c1`, the IC50 worked out at 0.3 nM in assay [1] and 53 nM in assay [2].
